From PMC5470083 (Molecular imaging, 2016)
Where two headings read alike, the source gives them in different places. Marks after values point to notes of the source that are not given here.

Legend:
[1] = target: T1, tau (NFTs) (Homo sapiens, UniProt P10636); assay type: binding; details: 1 µmol/L compound, human AD slices, n = 3
Target sequence in this assay (P10636 623-708 limits assumed): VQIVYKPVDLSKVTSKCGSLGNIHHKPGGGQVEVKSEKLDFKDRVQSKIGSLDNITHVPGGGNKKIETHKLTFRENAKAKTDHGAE

[2] = target: Aβ fibrils; details: read-out: Ki for Aβ fibrils; reported values; ref [3],[13]; cited from earlier work
[3] = Plasma radiometabolite analysis; assay type: in vivo, mouse; details: normal mice
Method in brief: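 NMRI mice under isoflurane (2.5% in O2) received about 3.7 MBq of 18F-labelled tracer via a lateral tail vein. They were decapitated at 2, 10, 30 or 60 min PI (n = 3/time point). EDTA blood was kept on ice and spun at 2330 ×g for 10 min. Plasma (0.5 mL) was spiked with 10 µg authentic unlabelled compound and run on C18 HPLC. Fractions were γ-counted for % intact tracer, reported as mean ± SD.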

[4] = target: Aβ (Homo sapiens, UniProt P05067); experiment: In vitro autoradiography binding inhibition of [11C]PiB on human AD brain slices
[5] = target: T1, tau (NFTs); assay type: binding
Target sequence in this assay (P10636 623-695 limits assumed): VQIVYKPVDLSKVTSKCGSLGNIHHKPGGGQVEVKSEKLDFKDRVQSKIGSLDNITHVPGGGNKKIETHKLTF

[6] = target: NFTs; details: autoradiography on human AD brain tissue sections; ref [8],[11]; cited from earlier work
[7] = Biodistribution in normal NMRI mice; assay type: in vivo, mouse; details: for %ID/g Blood / %ID/g Bone / %ID/g Brain / %ID/g Cerebellum / %ID/g Cerebrum / %ID/g Heart / %ID/g Kidneys / %ID/g Liver / %ID/g Lungs / %ID/g Muscle / %ID/g Pancreas / %ID/g Spleen: iv
Method in brief: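 Healthy male NMRI mice (30-40 g) under 2.5% isoflurane in O2 received about 0.9 MBq of 18F-labelled tracer by tail vein. They were decapitated at 2, 10, 30 and 60 min PI (n = 4/time point). Blood and organs were weighed and γ-counted. Blood, bone and muscle were taken as 7%, 12% and 40% of body mass. Blood clearance was calculated as the 2 min to 60 min activity ratio.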

[8] = target: PHF tau (Homo sapiens, UniProt P10636); assay type: binding
[9] = target: amyloid plaques (Homo sapiens, UniProt P05067); assay type: binding
[10] = Perfused brain radiometabolite analysis; assay type: in vivo, mouse; details: normal mice
[11] = read-out: % Block ± SD of tracer binding

Aβ, sequence (P05067 672-711 limits assumed): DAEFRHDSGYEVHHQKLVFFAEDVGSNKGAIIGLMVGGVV
amyloid plaques, sequence (P05067 672-711 limits assumed): as above
PHF tau, sequence (P10636 623-695 limits assumed): as the sequence (P10636 623-695 limits assumed) above

SMILES: CNc1ccc(-c2ccc3ccccc3n2)cc1 [BF-158, N-Methyl-4-(quinolin-2-yl)benzenamine]
- % Block ± SD of tracer binding ([1]; tracer 40 nmol/L [18F]T808): 93 ± 0.0%
- Ki [2]: > 5 µM

SMILES: FCCC1CCN(c2ccn3c(n2)nc2ccccc23)CC1 [T808, 2-[4-(2-fluoroethyl)piperidin-1-yl]pyrimido[1,2-a]benzimidazole]
- % Block ± SD of tracer binding ([1]; tracer 7 nmol/L [18F]T808): 89 ± 0.0%
- Mean % ± SD of intact tracer, plasma ([3]; 2 min after injection, n = 3): 65 ± 8%
- Mean % ± SD of intact tracer, plasma ([3]; 2 min after injection, n = 3, listed as [^18F]T808): 65%
- Mean % ± SD of intact tracer, plasma ([3]; 10 min after injection, n = 3): 34 ± 3%
- Mean % ± SD of intact tracer, plasma ([3]; 30 min after injection, n = 3): 29 ± 3%
- Mean % ± SD of intact tracer, plasma ([3]; 30 min after injection, n = 3, listed as [^18F]T808): 29%
- Mean % ± SD of intact tracer, plasma ([3]; 60 min after injection, n = 3): 26 ± 12%
- % Block ± SD of tracer binding ([4]; 1 µmol/L compound, tracer 66 nmol/L [11C]PiB, human AD slices, n = 3): 17 ± 0.0%
- inhibition at 1 µM [4, 11]: 17%
- inhibition at 1 µM ([4]; read-out: Inhibition of [11C]PiB binding, summary statements): < 17%
- % Block ± SD of tracer binding ([5]; 1 µmol/L compound, tracer 28 nmol/L [18F]T807, human AD slices, n = 3): 90 ± 10^b %
- inhibition at 1 µM [5, 11]: 90%
- Kd [6]: 0.022 µM
- fold higher binding affinity for NFTs over Aβ [6]: 27 fold
- %ID/g Blood ([7]; blood, 2 min PI): 1.8 ± 0.1 %ID/g
- 2/60 min activity ratio Blood (clearance from blood) ([7]; blood, 2 min to 60 min activity ratio): 2.7
- %ID/g Blood ([7]; blood, 10 min PI): 2.0 ± 0.2 %ID/g
- %ID/g Blood ([7]; blood, 30 min PI): 1.5 ± 0.1 %ID/g
- %ID/g Blood ([7]; blood, 60 min PI): 0.7 ± 0.1 %ID/g
- %ID/g Bone ([7]; 2 min PI): 2.6 ± 0.6 %ID/g
- %ID/g Bone ([7]; 10 min PI): 4.2 ± 0.6 %ID/g
- %ID/g Bone ([7]; 60 min PI): 9.2 ± 6.1 %ID/g
- %ID/g Brain ([7]; brain, 2 min PI): 4.9 ± 0.5 %ID/g
- 2/60 min activity ratio Brain ([7]; brain, 2 min to 60 min activity ratio): 18.2
- %ID/g Brain ([7]; brain, 10 min PI): 0.9 ± 0.3 %ID/g
- %ID/g Brain ([7]; brain, 30 min PI): 0.4 ± 0.0 %ID/g
- %ID/g Brain ([7]; brain, 60 min PI): 0.3 ± 0.0 %ID/g
- %ID/g Cerebellum ([7]; 2 min PI): 5.2 ± 0.5 %ID/g
- %ID/g Cerebellum ([7]; 10 min PI): 1.0 ± 0.6 %ID/g
- %ID/g Cerebellum ([7]; 30 min PI): 0.6 ± 0.1 %ID/g
- %ID/g Cerebellum ([7]; 60 min PI): 0.5 ± 0.2 %ID/g
- %ID/g Cerebrum ([7]; 2 min PI): 4.9 ± 0.5 %ID/g
- %ID/g Cerebrum ([7]; 10 min PI): 1.0 ± 0.1 %ID/g
- %ID/g Cerebrum ([7]; 30 min PI): 0.4 ± 0.0 %ID/g
- %ID/g Cerebrum ([7]; 60 min PI): 0.2 ± 0.0 %ID/g
- %ID/g Heart ([7]; 2 min PI): 3.2 ± 0.4 %ID/g
- %ID/g Heart ([7]; 10 min PI): 2.3 ± 0.3 %ID/g
- %ID/g Heart ([7]; 30 min PI): 1.7 ± 0.0 %ID/g
- %ID/g Heart ([7]; 60 min PI): 0.8 ± 0.1 %ID/g
- %ID/g Kidneys ([7]; 2 min PI): 26.3 ± 1.7 %ID/g
- %ID/g Kidneys ([7]; 10 min PI): 12.7 ± 1.7 %ID/g
- %ID/g Kidneys ([7]; 30 min PI): 9.2 ± 2.3 %ID/g
- %ID/g Kidneys ([7]; 60 min PI): 3.6 ± 1.7 %ID/g
- %ID/g Liver ([7]; 2 min PI): 11.8 ± 2.4 %ID/g
- %ID/g Liver ([7]; 10 min PI): 15.1 ± 1.6 %ID/g
- %ID/g Liver ([7]; 30 min PI): 8.3 ± 1.2 %ID/g
- %ID/g Liver ([7]; 60 min PI): 4.2 ± 0.7 %ID/g
- %ID/g Lungs ([7]; 2 min PI): 4.8 ± 0.6 %ID/g
- %ID/g Lungs ([7]; 10 min PI): 3.0 ± 0.3 %ID/g
- %ID/g Lungs ([7]; 30 min PI): 1.8 ± 0.2 %ID/g
- %ID/g Lungs ([7]; 60 min PI): 0.9 ± 0.2 %ID/g
- %ID/g Muscle ([7]; 2 min PI): 1.5 ± 0.5 %ID/g
- %ID/g Muscle ([7]; 10 min PI): 1.0 ± 0.2 %ID/g
- %ID/g Muscle ([7]; 30 min PI): 0.8 ± 0.1 %ID/g
- %ID/g Muscle ([7]; 60 min PI): 3.5 ± 5.5 %ID/g
- %ID/g Pancreas ([7]; 2 min PI): 7.3 ± 2.4 %ID/g
- %ID/g Pancreas ([7]; 10 min PI): 4.0 ± 2.0 %ID/g
- %ID/g Pancreas ([7]; 30 min PI): 2.2 ± 0.5 %ID/g
- %ID/g Pancreas ([7]; 60 min PI): 1.2 ± 0.3 %ID/g
- %ID/g Spleen ([7]; 2 min PI): 16.6 ± 6.7 %ID/g
- %ID/g Spleen ([7]; 10 min PI): 4.9 ± 0.6 %ID/g
- %ID/g Spleen ([7]; 30 min PI): 2.4 ± 0.4 %ID/g
- %ID/g Spleen ([7]; 60 min PI): 1.3 ± 0.3 %ID/g
- Ki [8]: 0.0094 µM
- Ki [9]: > 4.4 µM
- Mean % ± SD of intact tracer, perfused brain ([10]; 10 min after injection, n = 3): 88 ± 2%
- Mean % ± SD of intact tracer, perfused brain ([10]; 10 min after injection, n = 3, listed as [^18F]T808): 88%
- Mean % ± SD of intact tracer, perfused brain ([10]; 60 min after injection, n = 3): 34 ± 10%
- Mean % ± SD of intact tracer, perfused brain ([10]; 60 min after injection, n = 3, listed as [^18F]T808): 34%
